Data published in ChEMBL document CHEMBL1156256, “Poly(ethylene glycol) (PEG-400) as an alternative reaction solvent for the synthesis of some new 1-(4-(4'-chlorophenyl)-2-thiazolyl)-3-aryl-5-(2-butyl-4-chloro-1H-imidazol-5yl)-2-pyrazolines and their in vitro antimicrobial evaluation” (2010).
Values after ≈ are worked out from the molar mass of the structure shown.

Assays:
[1] = system: Escherichia coli; assay: Antibacterial activity against Escherichia coli MTCC 2939 after 24 hrs by agar diffusion method; type: functional; conditions: for MIC: Escherichia coli, MTCC 2939, 24 h
Outline: (§1)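 Agar well diffusion following NCCLS. Bacteria kept on nutrient agar slants at 37 ± 0.5 °C for 24 h. Nutrient agar plates seeded with 0.1 mL of culture suspension in 0.85% sterile saline (10⁵ CFU/mL). Plates incubated at 37 ± 0.5 °C for 24 h. Zone of inhibition recorded in mm, and MIC noted. 1% DMSO used as control.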

[2] = system: Salmonella enterica; assay: Antibacterial activity against Salmonella typhi MTCC 98 after 24 hrs by agar diffusion method; type: functional, Salmonella enterica subsp. enterica serovar Typhi; conditions: for MIC: Salmonella enterica, MTCC 98, 24 h
Outline: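 NCCLS agar diffusion. Strain kept on nutrient agar slant at 37 ± 0.5 °C for 24 h. Nutrient agar plates seeded with 0.1 mL of a 10⁵ CFU/mL suspension in sterile 0.85% saline. Plates incubated at 37 ± 0.5 °C for 24 h. Read-out: zone of inhibition (mm) and MIC.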

[3] = system: Staphylococcus aureus; assay: Antibacterial activity against Staphylococcus aureus MTCC 96 after 24 hrs by agar diffusion method; type: functional; conditions: for MIC: Staphylococcus aureus, MTCC 96, 24 h; outline: as §1
[4] = system: Bacillus subtilis; assay: Antibacterial activity against Bacillus subtilis MTCC 441 after 24 hrs by agar diffusion method; type: functional; conditions: for MIC: Bacillus subtilis, MTCC 441, 24 h; outline: as §1
[5] = system: Aspergillus niger; assay: Antifungal activity against Aspergillus niger MTCC 281 after 24 to 48 hrs by agar diffusion method; type: functional
Outline: (§2)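 Fungi grown on potato dextrose agar slants at 27 ± 0.2 °C for 24–48 h until sporulation. Spores suspended in sterile water with 1% Tween-80 and counted by haemocytometer (10⁶ CFU/mL). 0.1 mL spread on 2% agar PDA plates and held at 27 °C for 12 h. Wells then received 0.1 mL of compound at graded concentrations for MIC. Plates refrigerated 20 min for diffusion, then incubated at 27 ± 0.2 °C for […]. Zone read in mm. 1% DMSO used as control.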

[6] = system: Trichoderma viride; assay: Antifungal activity against Trichoderma viride MTCC 167 after 24 to 48 hrs by agar diffusion method; type: functional; outline: as §2
[7] = system: Penicillium chrysogenum; assay: Antifungal activity against Penicillium chrysogenum MTCC 160 after 24 to 48 hrs by agar diffusion method; type: functional; outline: as §2
[8] = system: Candida albicans; assay: Antifungal activity against Candida albicans MTCC 183 after 24 to 48 hrs by agar diffusion method; type: functional; outline: as §2
[9] = system: Fusarium verticillioides; assay: Antifungal activity against Fusarium moniliforme MTCC 156 after 24 to 48 hrs by agar diffusion method; type: functional; outline: as §2
[10] = Penicillium chrysogenum, MTCC 160
[11] = Fusarium verticillioides, MTCC 156

Compound | inhibition zone (IZ) [1] [mm] | MIC [1] [mg/L] | inhibition zone (IZ) [2] [mm] | MIC [2] [mg/L] | inhibition zone (IZ) [3] [mm] | MIC [3] [mg/L] | inhibition zone (IZ) [4] [mm] | MIC [4] [mg/L] | inhibition zone (IZ) [5] [mm] | MIC ([5]; Aspergillus niger, MTCC 281) [mg/L] | inhibition zone (IZ) [6] [mm] | MIC ([6]; Trichoderma viride, MTCC 167) [mg/L] | inhibition zone (IZ) [7] [mm] | MIC [7, 10] [mg/L] | inhibition zone (IZ) [8] [mm] | MIC ([8]; Candida albicans, MTCC 183) [mg/L] | inhibition zone (IZ) [9] [mm] | MIC [9, 11] [mg/L] | further results
CCCCc1nc(Cl)c(C2CC(c3ccccc3O)=NN2c2nc(-c3ccc(Cl)cc3)cs2)[nH]1 (stereo not drawn) | 15 | 50 (≈ 97.6 µM) | 10 | 50 (≈ 97.6 µM) | 13 | 50 (≈ 97.6 µM) | 16 | 50 (≈ 97.6 µM) | 14 | 25 (≈ 48.8 µM) | 16 | 25 (≈ 48.8 µM) | 14 | 25 (≈ 48.8 µM) | 15 | 25 (≈ 48.8 µM) | 13 | 25 (≈ 48.8 µM) | 
CCCCc1nc(Cl)c(C2CC(c3cc(Cl)ccc3O)=NN2c2nc(-c3ccc(Cl)cc3)cs2)[nH]1 (stereo not drawn) | 18 | 25 (≈ 45.7 µM) | 12 | 50 (≈ 91.4 µM) | 16 | 25 (≈ 45.7 µM) | 18 | 25 (≈ 45.7 µM) | 16 | 25 (≈ 45.7 µM) | 15 | 25 (≈ 45.7 µM) | 12 | 25 (≈ 45.7 µM) | 16 | 25 (≈ 45.7 µM) | 15 | 25 (≈ 45.7 µM) | 
CCCCc1nc(Cl)c(C2CC(c3ccc(OC)cc3)=NN2c2nc(-c3ccc(Cl)cc3)cs2)[nH]1 (stereo not drawn) | 16 | 25 (≈ 47.5 µM) | 14 | 50 (≈ 95 µM) | 18 | 25 (≈ 47.5 µM) | 16 | 25 (≈ 47.5 µM) | 16 | 25 (≈ 47.5 µM) | 14 | 25 (≈ 47.5 µM) | 12 | 50 (≈ 95 µM) | 14 | 25 (≈ 47.5 µM) | 12 | 25 (≈ 47.5 µM) | 
CCCCc1nc(Cl)c(C2CC(c3cc(Br)cc(Br)c3O)=NN2c2nc(-c3ccc(Cl)cc3)cs2)[nH]1 (stereo not drawn) | 22 | 25 (≈ 37.3 µM) | 19 | 25 (≈ 37.3 µM) | 18 | 25 (≈ 37.3 µM) | 21 | 25 (≈ 37.3 µM) | 20 | 25 (≈ 37.3 µM) | 18 | 25 (≈ 37.3 µM) | 18 | 25 (≈ 37.3 µM) | 20 | 25 (≈ 37.3 µM) | 14 | 25 (≈ 37.3 µM) | 
CCCCc1nc(Cl)c(C2CC(c3cc(Cl)c(C)cc3O)=NN2c2nc(-c3ccc(Cl)cc3)cs2)[nH]1 (stereo not drawn) | 14 | 50 (≈ 89.1 µM) | 9 | 50 (≈ 89.1 µM) | 12 | 50 (≈ 89.1 µM) |  | > 100 | 12 | 50 (≈ 89.1 µM) | 14 | 25 (≈ 44.6 µM) | 13 | 25 (≈ 44.6 µM) |  | > 100 | 11 | 50 (≈ 89.1 µM) | 
CCCCc1nc(Cl)c(C2CC(c3ccc(Cl)cc3)=NN2c2nc(-c3ccc(Cl)cc3)cs2)[nH]1 (stereo not drawn) | 16 | 25 (≈ 47.1 µM) | 10 | 50 (≈ 94.2 µM) | 12 | 50 (≈ 94.2 µM) | 14 | 50 (≈ 94.2 µM) | 12 | 50 (≈ 94.2 µM) | 11 | 50 (≈ 94.2 µM) | 10 | 50 (≈ 94.2 µM) | 14 | 25 (≈ 47.1 µM) | 11 | 50 (≈ 94.2 µM) | 
CCCCc1nc(Cl)c(C2CC(c3cc(C)cc(I)c3O)=NN2c2nc(-c3ccc(Cl)cc3)cs2)[nH]1 (stereo not drawn) | 14 | 50 (≈ 76.6 µM) | 15 | 25 (≈ 38.3 µM) | 15 | 25 (≈ 38.3 µM) | 12 | 50 (≈ 76.6 µM) | 14 | 25 (≈ 38.3 µM) | 14 | 25 (≈ 38.3 µM) | 12 | 25 (≈ 38.3 µM) | 11 | 50 (≈ 76.6 µM) | 10 | 50 (≈ 76.6 µM) | 
CCCCc1nc(Cl)c(C2CC(c3cc(Cl)c(C)c(Br)c3O)=NN2c2nc(-c3ccc(Cl)cc3)cs2)[nH]1 (stereo not drawn) | 15 | 25 (≈ 39.1 µM) | 12 | 50 (≈ 78.1 µM) | 11 | 50 (≈ 78.1 µM) | 18 | 25 (≈ 39.1 µM) | 15 | 25 (≈ 39.1 µM) | 16 | 50 (≈ 78.1 µM) | 9 | 50 (≈ 78.1 µM) | 12 | 50 (≈ 78.1 µM) | 15 | 25 (≈ 39.1 µM) | 
CCCCc1nc(Cl)c(C2CC(c3cc(I)cc(I)c3O)=NN2c2nc(-c3ccc(Cl)cc3)cs2)[nH]1 (stereo not drawn) | 20 | 25 (≈ 32.7 µM) | 18 | 25 (≈ 32.7 µM) | 16 | 25 (≈ 32.7 µM) | 20 | 25 (≈ 32.7 µM) | 19 | 25 (≈ 32.7 µM) | 20 | 25 (≈ 32.7 µM) | 16 | 25 (≈ 32.7 µM) | 18 | 25 (≈ 32.7 µM) | 16 | 25 (≈ 32.7 µM) | 
CN(C)[C@@H]1C(O)=C(C(N)=O)C(=O)[C@@]2(O)C(O)=C3C(=O)c4c(O)cccc4[C@@](C)(O)[C@H]3C[C@@H]12 [TETRACYCLINE] | 30 | 25 (≈ 56.3 µM) | 28 | 25 (≈ 56.3 µM) | 30 | 25 (≈ 56.3 µM) | 32 | 25 (≈ 56.3 µM) |  |  |  |  |  |  |  |  |  |  | 
NYSTATIN |  |  |  |  |  |  |  |  | 18 |  | 18 |  | 16 |  | 18 |  | 16 |  | MIC [5]: 25 mg/L; MIC [6]: 25 mg/L; MIC [7]: 25 mg/L; MIC [8]: 25 mg/L; MIC [9]: 25 mg/L
